Results from different studies.
Organism: Plasmodium falciparum
Effect on: parasite growth

| SMILES | technique | strain | time | setting | EC50 |
| --- | --- | --- | --- | --- | --- |
| O=S(=O)(c1ccc(-c2ccc3ncnc(Nc4ccc(OCc5ccccc5)c(Cl)c4)c3c2)cc1)N1CCOCC1 | SYBR Green | W2 | – | drug-resistant strain, blood stage | 0.72 µM |
| Cc1cc(N[C@H]2CCc3ccc(Cl)cc3C2)n2nc(C(C)(F)F)nc2n1 | – | HB3 | – | drug-resistant strain, blood stage | 0.00047 µM |
| C[C@H]1[C@@H](O)O[C@@H]2O[C@@]3(C)CC[C@H]4[C@H](C)CC[C@@H]1[C@@]24OO3 | SYBR Green | 3D7 | – | – | 0.00356 µM |
| Cc1cc(NC2Cc3cc(F)c(F)cc3C2)n2nc(C(C)(F)F)nc2n1 | – | DD2 | – | drug-resistant strain, blood stage | 0.043 µM |
| Cc1c2oc3c(C)ccc(C(=O)N[C@@H]4C(=O)N[C@H](C(C)C)C(=O)N5CCC[C@H]5C(=O)N(C)CC(=O)N(C)[C@@H](C(C)C)C(=O)O[C@@H]4C)c3nc-2c(C(=O)N[C@@H]2C(=O)N[C@H](C(C)C)C(=O)N3CCC[C@H]3C(=O)N(C)CC(=O)N(C)[C@@H](C(C)C)C(=O)O[C@@H]2C)c(N)c1=O | SYBR Green | 3D7 | – | blood stage | 1 µM |
| N#Cc1c(F)cccc1N1CCN(c2ccc(O)cc2)CC1 | SYBR Green | 3D7 | 72 h | – | > 12.5 µM |
| COc1cc2[nH]c(C)c(-c3ccc(Oc4ccc(OC(F)(F)F)cc4)cc3)c(=O)c2cc1Cl | SYBR Green | D6 | 72 h | blood stage | 0.0009 µM |
| Fc1cccc(COc2ccc(Nc3ncnc4ccc(-c5cccc(N6CCOCC6)c5)cc34)cc2Cl)c1 | SYBR Green | W2 | – | drug-resistant strain, blood stage | 0.68 µM |
| Cc1noc(-c2cccs2)c1C(=O)NCCc1cccc(Cl)c1 | SYBR Green | 3D7 | – | – | 0.313 µM |
| CCN(CC)CCCC(C)Nc1ccnc2cc(Cl)ccc12 (stereo not shown) | SYBR Green | D6 | 72 h | blood stage | 0.0091 µM |
